From ChEMBL document CHEMBL4627265, “Optimization of 8-oxoadenines with toll-like-receptor 7 and 8 activity” (Bioorg Med Chem Lett, 2020)
Active and inactive are the calls of the source. The calls are words filed in the database; no cut-off is given here.

Legend:
Type in all cases: cell-based
Toll-like receptor 7 = biological target: T1, Toll-like receptor 7 (Homo sapiens, UniProt Q9NYK1); assay: Agonist activity at human TLR7 expressed in HEK293 cells assessed as induction of NFKappaB activity after 24 hrs by SEAP reporter gene assay
T1 sequence (Q9NYK1 whole entry): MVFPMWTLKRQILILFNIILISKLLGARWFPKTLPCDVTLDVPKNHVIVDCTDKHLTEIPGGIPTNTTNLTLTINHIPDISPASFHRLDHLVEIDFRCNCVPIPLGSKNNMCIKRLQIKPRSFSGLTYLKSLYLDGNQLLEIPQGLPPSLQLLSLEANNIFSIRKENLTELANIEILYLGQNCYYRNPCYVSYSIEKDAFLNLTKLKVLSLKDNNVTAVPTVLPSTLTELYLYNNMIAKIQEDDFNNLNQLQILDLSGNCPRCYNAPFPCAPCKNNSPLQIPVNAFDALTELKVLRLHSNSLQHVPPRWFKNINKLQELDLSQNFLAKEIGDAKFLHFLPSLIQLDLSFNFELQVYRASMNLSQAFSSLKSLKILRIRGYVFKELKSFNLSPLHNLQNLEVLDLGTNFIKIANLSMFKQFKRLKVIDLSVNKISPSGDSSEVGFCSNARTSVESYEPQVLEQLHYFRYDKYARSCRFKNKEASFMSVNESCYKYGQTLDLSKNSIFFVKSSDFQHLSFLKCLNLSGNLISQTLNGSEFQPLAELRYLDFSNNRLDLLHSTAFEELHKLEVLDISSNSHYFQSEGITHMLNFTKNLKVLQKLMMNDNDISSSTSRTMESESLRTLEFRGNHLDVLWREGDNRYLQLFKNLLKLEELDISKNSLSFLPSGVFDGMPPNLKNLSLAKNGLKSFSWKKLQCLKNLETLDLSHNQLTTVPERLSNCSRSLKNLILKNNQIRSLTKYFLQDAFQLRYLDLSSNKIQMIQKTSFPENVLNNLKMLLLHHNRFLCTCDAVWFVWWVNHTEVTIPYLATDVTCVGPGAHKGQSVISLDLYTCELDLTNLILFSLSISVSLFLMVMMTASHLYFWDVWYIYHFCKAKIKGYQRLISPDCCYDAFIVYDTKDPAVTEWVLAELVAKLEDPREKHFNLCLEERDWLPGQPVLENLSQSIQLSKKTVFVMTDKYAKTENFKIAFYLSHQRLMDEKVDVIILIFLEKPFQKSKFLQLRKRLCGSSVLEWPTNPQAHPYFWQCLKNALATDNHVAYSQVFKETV
In short: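 HEK293 cells stably transfected with hTLR7 or hTLR8 plus an NFκB-driven SEAP reporter, treated 24 h with compound over a μM range; SEAP secretion read out. EC50 as mean ± SD of three (TLR7) or four (TLR8) independent experiments.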

[1] = biological target: T2, Toll-like receptor 7 (Homo sapiens) (UniProt Q9NYK1); assay: Agonist activity at TLR7 in human PBMC assessed as induction of plasmacytoid dendritic cell maturation by measuring increase in HLA-DR level at 0.1 uM after 6 hrs by flow cytometry relative to control
T2 sequence (whole entry): T1 sequence (Q9NYK1 whole entry)
In short: (§1)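 hPBMCs stimulated 6 h at a single 0.1 μM dose; HLA-DR, MHC-I, CD80 and CD86 on mDCs and pDCs measured by flow cytometry, expressed as fold change versus unstimulated cells. Mean ± SD of three independent experiments in three different donors.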

[2] = biological target: T2, Toll-like receptor 7 (Homo sapiens); assay: Agonist activity at TLR7 in human PBMC assessed as induction of plasmacytoid dendritic cell maturation by measuring increase in MHC-1 level at 0.1 uM after 6 hrs by flow cytometry relative to control; in short: as §1
[3] = biological target: T2, Toll-like receptor 7 (Homo sapiens); assay: Agonist activity at TLR7 in human PBMC assessed as IFNalpha stimulation at 10 uM
In short: (§2)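 IFNα secretion by hPBMCs across a μM dose range; MEC = lowest dose tested inducing cytokine, PC = dose giving highest level, PL = peak level at 10 μM. Data representative of one of three independent donors.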

[4] = biological target: Toll-like receptor 3 (Homo sapiens) (UniProt O15455); assay: Agonist activity at human TLR3 expressed in HEK293 cells by SEAP reporter gene assay
[5] = biological target: T2, Toll-like receptor 7 (Homo sapiens); assay: Agonist activity at TLR7 in human PBMC assessed as induction of plasmacytoid dendritic cell maturation by measuring increase in CD86 level at 0.1 uM after 6 hrs by flow cytometry relative to control; in short: as §1
[6] = biological target: T3, Toll-like receptor 9 (Homo sapiens) (UniProt Q9NR96); assay: Agonist activity at human TLR9 expressed in HEK293 cells by SEAP reporter gene assay
T3 sequence (whole entry): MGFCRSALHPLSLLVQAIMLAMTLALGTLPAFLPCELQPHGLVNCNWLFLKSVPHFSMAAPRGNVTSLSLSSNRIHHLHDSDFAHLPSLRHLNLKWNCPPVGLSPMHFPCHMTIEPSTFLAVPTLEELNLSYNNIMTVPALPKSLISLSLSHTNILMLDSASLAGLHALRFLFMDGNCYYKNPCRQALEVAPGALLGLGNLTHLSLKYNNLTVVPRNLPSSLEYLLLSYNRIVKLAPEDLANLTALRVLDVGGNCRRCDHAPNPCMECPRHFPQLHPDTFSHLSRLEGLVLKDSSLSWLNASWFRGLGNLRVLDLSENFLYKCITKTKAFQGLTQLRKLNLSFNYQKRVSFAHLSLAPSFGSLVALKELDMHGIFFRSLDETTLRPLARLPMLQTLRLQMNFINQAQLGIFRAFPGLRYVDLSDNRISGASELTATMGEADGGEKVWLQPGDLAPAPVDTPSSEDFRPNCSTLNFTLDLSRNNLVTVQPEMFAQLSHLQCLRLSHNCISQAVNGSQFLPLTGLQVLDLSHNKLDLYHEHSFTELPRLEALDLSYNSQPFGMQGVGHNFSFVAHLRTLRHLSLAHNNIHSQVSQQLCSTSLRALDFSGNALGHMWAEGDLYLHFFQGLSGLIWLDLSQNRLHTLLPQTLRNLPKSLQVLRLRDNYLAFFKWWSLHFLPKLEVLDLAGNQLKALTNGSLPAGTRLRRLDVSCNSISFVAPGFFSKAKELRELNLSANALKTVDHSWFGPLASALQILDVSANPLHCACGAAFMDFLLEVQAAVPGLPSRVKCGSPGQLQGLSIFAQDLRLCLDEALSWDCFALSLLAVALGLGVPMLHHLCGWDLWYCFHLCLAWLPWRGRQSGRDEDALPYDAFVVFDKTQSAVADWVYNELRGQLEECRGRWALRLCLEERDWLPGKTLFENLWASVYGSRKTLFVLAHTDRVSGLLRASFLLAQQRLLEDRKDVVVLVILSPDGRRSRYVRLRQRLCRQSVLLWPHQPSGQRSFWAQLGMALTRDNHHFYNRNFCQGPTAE

[7] = biological target: T2, Toll-like receptor 7 (Homo sapiens); assay: Agonist activity at TLR7 in human PBMC assessed as induction of plasmacytoid dendritic cell maturation by measuring CD86 level at 0.1 uM after 6 hrs by flow cytometry; in short: as §1
[8] = biological target: T2, Toll-like receptor 7 (Homo sapiens); assay: Agonist activity at TLR7 in human PBMC assessed as induction of plasmacytoid dendritic cell maturation by measuring CD80 level at 0.1 uM after 6 hrs by flow cytometry; in short: as §1
[9] = biological target: T4, Toll-like receptor 8 (Homo sapiens) (UniProt Q9NR97); assay: Agonist activity at TLR8 in human PBMC assessed as induction of myeloid dendritic cell maturation by measuring CD86 level at 0.1 uM after 6 hrs by flow cytometry; in short: as §1
T4 sequence (whole entry): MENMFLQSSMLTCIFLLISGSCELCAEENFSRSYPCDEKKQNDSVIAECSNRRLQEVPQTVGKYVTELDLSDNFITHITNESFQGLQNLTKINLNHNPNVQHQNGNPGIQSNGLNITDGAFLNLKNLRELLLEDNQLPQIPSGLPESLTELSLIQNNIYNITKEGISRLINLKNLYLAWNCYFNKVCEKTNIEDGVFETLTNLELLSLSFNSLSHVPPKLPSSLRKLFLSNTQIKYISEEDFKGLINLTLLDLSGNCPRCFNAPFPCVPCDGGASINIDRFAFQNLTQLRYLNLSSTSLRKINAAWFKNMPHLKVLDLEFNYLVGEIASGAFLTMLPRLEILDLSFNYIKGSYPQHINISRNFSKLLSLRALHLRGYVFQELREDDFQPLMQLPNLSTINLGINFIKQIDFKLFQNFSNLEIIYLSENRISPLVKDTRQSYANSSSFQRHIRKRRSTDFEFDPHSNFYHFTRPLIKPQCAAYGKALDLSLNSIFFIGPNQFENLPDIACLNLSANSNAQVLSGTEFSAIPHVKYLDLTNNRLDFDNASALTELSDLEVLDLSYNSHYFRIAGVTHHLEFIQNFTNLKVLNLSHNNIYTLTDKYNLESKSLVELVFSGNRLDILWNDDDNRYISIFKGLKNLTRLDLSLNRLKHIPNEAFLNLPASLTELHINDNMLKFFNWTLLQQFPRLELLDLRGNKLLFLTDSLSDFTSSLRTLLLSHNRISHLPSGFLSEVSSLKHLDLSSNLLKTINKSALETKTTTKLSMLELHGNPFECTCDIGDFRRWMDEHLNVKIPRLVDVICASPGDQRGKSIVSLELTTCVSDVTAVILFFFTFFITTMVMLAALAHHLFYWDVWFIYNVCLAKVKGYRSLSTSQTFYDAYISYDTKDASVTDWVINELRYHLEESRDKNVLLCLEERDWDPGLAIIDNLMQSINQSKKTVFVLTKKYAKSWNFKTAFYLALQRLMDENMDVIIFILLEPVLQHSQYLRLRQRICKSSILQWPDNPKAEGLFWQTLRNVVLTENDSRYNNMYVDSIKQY

[10] = biological target: T4, Toll-like receptor 8 (Homo sapiens); assay: Agonist activity at TLR8 in human PBMC assessed as TNFalpha level at 10 uM
In short: (§3)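 TNFα secretion by hPBMCs across a μM dose range; MEC = lowest dose tested inducing cytokine, PC = dose giving highest level, PL = peak level at 10 μM. Data representative of one of three independent donors.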

[11] = biological target: TLR7 and TLR8 (Homo sapiens) (UniProt Q9NYK1+Q9NR97); assay: Agonist activity at TLR7/TLR8 in human PBMC assessed as IFN alpha level; in short: as §2
[12] = biological target: T4, Toll-like receptor 8 (Homo sapiens); assay: Agonist activity at TLR8 in human PBMC assessed as TNFalpha level; in short: as §3
[13] = biological target: T4, Toll-like receptor 8 (Homo sapiens); assay: Agonist activity at TLR8 in human PBMC assessed as induction of myeloid dendritic cell maturation by measuring HLA-DR level at 0.1 uM after 6 hrs by flow cytometry; in short: as §1

Toll-like receptor 3 (Homo sapiens), sequence (O15455 whole entry): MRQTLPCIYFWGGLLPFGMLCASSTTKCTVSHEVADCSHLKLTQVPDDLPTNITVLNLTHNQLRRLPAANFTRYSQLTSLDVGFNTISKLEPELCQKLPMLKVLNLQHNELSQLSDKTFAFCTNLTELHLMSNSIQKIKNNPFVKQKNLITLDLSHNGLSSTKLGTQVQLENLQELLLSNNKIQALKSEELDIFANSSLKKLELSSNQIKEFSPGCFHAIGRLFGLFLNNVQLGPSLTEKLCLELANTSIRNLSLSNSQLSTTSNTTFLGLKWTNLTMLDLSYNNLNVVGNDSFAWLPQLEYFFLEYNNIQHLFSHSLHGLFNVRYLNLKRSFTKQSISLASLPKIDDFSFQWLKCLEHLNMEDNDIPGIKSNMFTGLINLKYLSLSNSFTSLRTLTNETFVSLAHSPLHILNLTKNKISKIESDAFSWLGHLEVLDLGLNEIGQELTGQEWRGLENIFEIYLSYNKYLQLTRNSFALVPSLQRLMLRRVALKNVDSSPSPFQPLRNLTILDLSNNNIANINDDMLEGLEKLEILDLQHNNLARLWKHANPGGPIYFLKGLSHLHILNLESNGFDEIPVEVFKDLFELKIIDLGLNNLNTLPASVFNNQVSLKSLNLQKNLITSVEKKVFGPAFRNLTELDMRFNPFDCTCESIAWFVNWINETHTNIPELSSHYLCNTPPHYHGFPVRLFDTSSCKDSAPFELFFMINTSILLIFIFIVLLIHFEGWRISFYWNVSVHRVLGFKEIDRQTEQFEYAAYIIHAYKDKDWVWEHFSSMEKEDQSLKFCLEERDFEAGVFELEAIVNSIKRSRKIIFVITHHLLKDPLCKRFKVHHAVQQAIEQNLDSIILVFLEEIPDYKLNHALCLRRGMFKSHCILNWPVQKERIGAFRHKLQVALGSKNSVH

Row | SMILES | EC50 (Toll-like receptor 7) | fold change (FC) [1] | fold change (FC) [2] | Activity [3] | Activity [4] | fold change (FC) [5] | Activity [6] | Activity [7] | Activity [8] | Activity [9] | Activity [10] | ECmax [11] | MEC [11] | MEC [12] | Activity [13]
1 | CCCCOc1nc(N)c2[nH]c(=O)n(CCCCCC3CCNCC3)c2n1 | 0.45 µM | 1.7 to 2.3 | 1.7 to 2.3 | 4680 pg/mL | – | – | – | – | – | – | – | – | – | – | –
2 | CCC[C@H](C)Oc1nc(N)c2[nH]c(=O)n(CC3CCNCC3)c2n1 | 2.68 µM | 1.2 to 2.4 | 1.2 to 2.4 | 5470 pg/mL | inactive | 2 | inactive | – | – | – | – | – | – | – | –
3 | CCCCNc1nc(N)c2[nH]c(=O)n(CC3CCNCC3)c2n1 | 40 µM | – | – | 5980 pg/mL | – | – | – | – | – | – | – | – | – | – | –
4 | CCC[C@H](C)Oc1nc(N)c2[nH]c(=O)n(CCCCCC3CCNCC3)c2n1 | 0.24 µM | 1.7 to 2.3 | 1.7 to 2.3 | 2640 pg/mL | – | – | – | – | – | – | – | – | – | – | –

Continued, values first:

Row | EC50 (Toll-like receptor 7) | fold change (FC) [1] | fold change (FC) [2] | Activity [3] | Activity [4] | fold change (FC) [5] | Activity [6] | Activity [7] | Activity [8] | Activity [9] | Activity [10] | ECmax [11] | MEC [11] | MEC [12] | Activity [13] | SMILES
5 | 30 µM | 1.5 to 1.7 | 1.5 to 1.7 | 3040 pg/mL | – | 1.7 to 2.3 | – | inactive | inactive | – | – | – | – | – | – | CCCCOc1nc(N)c2[nH]c(=O)n(CC3CCN(CCN)CC3)c2n1
6 | 23.1 µM | 1.5 to 1.7 | 1.5 to 1.7 | 4730 pg/mL | – | 1.7 to 2.3 | – | inactive | inactive | inactive | 2740 pg/mL | 0.4 µM | 0.4 µM | 10 µM | inactive | CCCCOc1nc(N)c2[nH]c(=O)n(CC3CCN(CCO)CC3)c2n1
